# Tests used:
# MCF7 [1] = test: Cytotoxicity against human MCF7 cells after 72 hrs by MTT assay; assay type: functional; conditions: MCF7, 72 h
# Method in brief: (§1)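 MTT read-out after 72 h exposure at 37 °C in humidified 5% CO2, with five concentrations between 0.01 and 100. GI50 is 50% growth reduction versus untreated controls, TGI is complete growth inhibition, and LC50 is the concentration killing 50% of cells. Minimum three independent experiments.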
# CCRF-CEM = test: Cytotoxicity against human CCRF-CEM cells after 72 hrs by MTT assay; assay type: functional; conditions: for CC50: read-out: LC50 (the source's name); method in brief: as §1
# [2] = Cytotoxicity against human 184B5 cells after 72 hrs by MTT assay; assay type: cell-based; conditions: for GI50 at 72 h: 184B5 cells; for LC50 / TGI: 184b5, 72 h; method in brief: as §1
# [3] = Cytotoxicity against human HTB-54 cells after 72 hrs by MTT assay; assay type: functional; conditions: HTB-54, 72 h; for CC50: read-out: LC50 (the source's name); method in brief: as §1
# MCF7 [4] = test: Selectivity ratio of GI50 for human 184B5 cells to GI50 for human MCF7 cells
# Method in brief: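 Selectivity ratio is GI50 on non-tumoral 184B5 mammary cells divided by GI50 on MCF-7. Both come from the 72 h MTT assay. Ratio 3–6 means moderate selectivity, >6 high, and otherwise non-selective.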
# [5] = Cytotoxicity against human BEAS2B cells after 72 hrs by MTT assay; assay type: cell-based, BEAS-2B; conditions: for GI50 at 72 h: BEAS2B cells; for LC50 / TGI: beas-2b, 72 h; method in brief: as §1
# HT-29 = test: Cytotoxicity against human HT-29 cells after 72 hrs by MTT assay; assay type: functional; conditions: HT-29, 72 h; for CC50: read-out: LC50 (the source's name); method in brief: as §1
# MCF7 [6] = test: Induction of apoptosis in human MCF7 cells assessed as cell death at 10 uM after 48 hrs by TUNEL analysis (reference value: 4.23 +/- 1.99%); assay type: functional
# MCF7 [7] = test: Cell cycle arrest in human MCF7 cells assessed as accumulation at subG1 phase at 15 uM after 12 hrs by propidium iodide staining-based flow cytometric analysis (reference value: 2.17 +/- 0.24%); assay type: functional
# MCF7 [8] = test: Induction of apoptosis in human MCF7 cells assessed as cell death at 10 uM after 12 hrs by TUNEL analysis (reference value: 6.02 +/- 0.85%); assay type: functional
# MCF7 [9] = test: Cell cycle arrest in human MCF7 cells assessed as accumulation at G2/M phase at 15 uM after 24 hrs by propidium iodide staining-based flow cytometric analysis (reference value: 32.37 +/- 7.73%); assay type: functional
# MCF7 [10] = test: Cell cycle arrest in human MCF7 cells assessed as accumulation at G2/M phase at 15 uM after 12 hrs by propidium iodide staining-based flow cytometric analysis (reference value: 22.11 +/- 3.86%); assay type: functional
# MCF7 [11] = test: Cell cycle arrest in human MCF7 cells assessed as accumulation at G0/G1 phase at 15 uM after 24 hrs by propidium iodide staining-based flow cytometric analysis (reference value: 51.83 +/- 5.64%); assay type: functional
# MCF7 [12] = test: Cell cycle arrest in human MCF7 cells assessed as accumulation at S phase at 15 uM after 4 hrs by propidium iodide staining-based flow cytometric analysis (reference value: 19.09 +/- 4.54%); assay type: functional
# MCF7 [13] = test: Induction of apoptosis in human MCF7 cells assessed as cell death at 10 uM after 24 hrs by TUNEL analysis (reference value: 9.82 +/- 2.62%); assay type: functional
# MCF7 [14] = test: Cell cycle arrest in human MCF7 cells assessed as accumulation at S phase at 15 uM after 12 hrs by propidium iodide staining-based flow cytometric analysis (reference value: 17.07 +/- 4.00%); assay type: functional
# MCF7 [15] = test: Cell cycle arrest in human MCF7 cells assessed as accumulation at G0/G1 phase at 15 uM after 12 hrs by propidium iodide staining-based flow cytometric analysis (reference value: 57.34 +/- 1.64%); assay type: functional
# [16] = Permeability of the compound across human Caco2 cells; assay type: ADME, cell-based; conditions: Caco-2, read-out: permeability
# MCF7 [17] = test: Induction of apoptosis in human MCF7 cells assessed as cell death at 5 uM after 24 hrs by TUNEL analysis (reference value: 9.28 +/- 1.71%); assay type: functional
# MCF7 [18] = test: Induction of apoptosis in human MCF7 cells assessed as cell death at 1 uM after 24 hrs by TUNEL analysis (reference value: 6.12 +/- 1.61%); assay type: functional
# MCF7 [19] = test: Induction of apoptosis in human MCF7 cells assessed as cell death at 15 uM after 24 hrs by TUNEL analysis (reference value: 5.13 +/- 4.32%); assay type: functional
# MCF7 [20] = test: Induction of apoptosis in human MCF7 cells assessed as cell death at 10 uM after 4 hrs by TUNEL analysis (reference value: 5.85 +/- 5.21%); assay type: functional
# MCF7 [21] = test: Cell cycle arrest in human MCF7 cells assessed as accumulation at S phase at 15 uM after 24 hrs by propidium iodide staining-based flow cytometric analysis (reference value: 12.39 +/- 1.54%); assay type: functional
# MCF7 [22] = test: Cell cycle arrest in human MCF7 cells assessed as accumulation at subG1 phase at 15 uM after 4 hrs by propidium iodide staining-based flow cytometric analysis (reference value: 5.90 +/- 1.36%); assay type: functional
# MCF7 [23] = test: Induction of apoptosis in human MCF7 cells assessed as cell death at 20 uM after 24 hrs by TUNEL analysis (reference value: 9.56 +/- 1.38%); assay type: functional
# MCF7 [24] = test: Cell cycle arrest in human MCF7 cells assessed as accumulation at G0/G1 phase at 15 uM after 4 hrs by propidium iodide staining-based flow cytometric analysis (reference value: 49.38 +/- 4.74%); assay type: functional
# MCF7 [25] = test: Cell cycle arrest in human MCF7 cells assessed as accumulation at G2/M phase at 15 uM after 4 hrs by propidium iodide staining-based flow cytometric analysis (reference value: 21.60 +/- 5.37%); assay type: functional
# MCF7 [26] = test: Cell cycle arrest in human MCF7 cells assessed as accumulation at subG1 phase at 15 uM after 24 hrs by propidium iodide staining-based flow cytometric analysis (reference value: 2.93 +/- 0.54%); assay type: functional
# MCF7 [27] = test: Induction of apoptosis in human MCF7 cells assessed as cell death at 10 uM by TUNEL analysis; assay type: functional, cell-based; conditions: TDE = time-dependent effect
# MCF7 [28] = test: Induction of apoptosis in human MCF7 cells assessed as cell death at 20 uM after 24 hrs by TUNEL analysis relative to control; assay type: functional
# MCF7 [29] = test: Induction of apoptosis in human MCF7 cells assessed as cell death at 5 uM after 24 hrs by TUNEL analysis relative to control; assay type: functional
smiles,measurement,setting,value
CCCCCSc1nc(O)c2ccccc2n1,GI50,MCF7 [1],7.82 µM
same,LC50,MCF7 [1],> 100 µM
same,TGI,MCF7 [1],81.4 µM
same,GI50,CCRF-CEM,52.1 µM
same,TGI,CCRF-CEM,86 µM
same,CC50,CCRF-CEM,> 100 µM
same,GI50 at 72 h,[2],> 100 µM
same,LC50,[2],> 100 µM
same,TGI,[2],> 100 µM
same,GI50,[3],30.4 µM
same,TGI,[3],> 100 µM
same,CC50,[3],> 100 µM
same,RatioGI50,MCF7 [4],>12
same,GI50 at 72 h,[5],51.4 µM
same,LC50,[5],> 100 µM
same,TGI,[5],> 100 µM
same,GI50,HT-29,74.6 µM
same,TGI,HT-29,> 100 µM
same,CC50,HT-29,> 100 µM
CSc1ccc(CNc2nc(SC)nc3ncccc23)cc1,Activity,MCF7 [6],11.66%
same,GI50,MCF7 [1],0.05 µM
same,LC50,MCF7 [1],9.13 µM
same,TGI,MCF7 [1],4.37 µM
same,Activity,MCF7 [7],2.24%
same,GI50,CCRF-CEM,5.35 µM
same,TGI,CCRF-CEM,16.8 µM
same,CC50,CCRF-CEM,59 µM
same,GI50 at 72 h,[2],0.19 µM
same,LC50,[2],5.64 µM
same,TGI,[2],1.14 µM
same,GI50,[3],3.28 µM
same,TGI,[3],14.8 µM
same,CC50,[3],63.6 µM
same,Activity,MCF7 [8],11.51%
same,Activity,MCF7 [9],30.2%
same,Activity,MCF7 [10],22.99%
same,Activity,MCF7 [11],52.91%
same,Activity,MCF7 [12],18.02%
same,Activity,MCF7 [13],25.95%
same,Activity,MCF7 [14],19.35%
same,Activity,MCF7 [15],55.42%
same,Papp,[16],4.4 ×10⁻⁶ cm/s
same,Activity,MCF7 [17],13.7%
same,Activity,MCF7 [18],3.4%
same,Activity,MCF7 [19],23.95%
same,Activity,MCF7 [20],5.26%
same,Activity,MCF7 [21],11.04%
same,Activity,MCF7 [22],3.88%
same,Activity,MCF7 [23],22.63%
same,GI50 at 72 h,[5],0.6 µM
same,LC50,[5],8.47 µM
same,TGI,[5],3.77 µM
same,Activity,MCF7 [24],50.42%
same,Activity,MCF7 [25],23.88%
same,GI50,HT-29,4.32 µM
same,TGI,HT-29,7.03 µM
same,CC50,HT-29,8.75 µM
same,Activity,MCF7 [26],2.97%
[SeH]c1nc([SeH])c2ccccc2n1,Activity,MCF7 [6],58.31%
same,GI50,MCF7 [1],2.92 µM
same,LC50,MCF7 [1],> 100 µM
same,TGI,MCF7 [1],22.9 µM
same,Activity,MCF7 [7],2.37%
same,GI50,CCRF-CEM,2.99 µM
same,TGI,CCRF-CEM,6.01 µM
same,CC50,CCRF-CEM,9.03 µM
same,GI50 at 72 h,[2],0.49 µM
same,LC50,[2],6.63 µM
same,TGI,[2],2.5 µM
same,GI50,[3],5.98 µM
same,TGI,[3],65.9 µM
same,CC50,[3],> 100 µM
same,Activity,MCF7 [8],12.26%
same,Activity,MCF7 [9],34.67%
same,Activity,MCF7 [10],25.63%
same,Activity,MCF7 [11],47.77%
same,Activity,MCF7 [12],23.29%
same,Activity,MCF7 [13],27.29%
same,Activity,MCF7 [14],18.36%
same,Activity,MCF7 [27],tde
same,Activity,MCF7 [15],56.21%
same,Papp,[16],4.67 ×10⁻⁶ cm/s
same,Activity,MCF7 [17],16.32%
same,Activity,MCF7 [18],2.76%
same,Activity,MCF7 [19],76.82%
same,Activity,MCF7 [20],6.01%
same,Activity,MCF7 [21],15.75%
same,fold change (FC),MCF7 [28],9
same,Activity,MCF7 [22],3.98%
same,Activity,MCF7 [23],87.55%
same,Activity,MCF7 [24],52.09%
same,Activity,MCF7 [25],21.21%
same,GI50,HT-29,8.98 µM
same,TGI,HT-29,45.2 µM
same,CC50,HT-29,87.9 µM
same,fold change (FC),MCF7 [29],1.7
same,Activity,MCF7 [26],3.46%
CSc1nc(NCCCCCO)c2cccnc2n1,GI50,MCF7 [1],48.9 µM
same,LC50,MCF7 [1],> 100 µM
same,TGI,MCF7 [1],> 100 µM
same,GI50,CCRF-CEM,> 100 µM
same,TGI,CCRF-CEM,> 100 µM
same,CC50,CCRF-CEM,> 100 µM
same,GI50 at 72 h,[2],> 100 µM
same,LC50,[2],> 100 µM
same,TGI,[2],> 100 µM
same,GI50,[3],> 100 µM
same,TGI,[3],> 100 µM
same,CC50,[3],> 100 µM
same,GI50 at 72 h,[5],> 100 µM
same,LC50,[5],> 100 µM
same,TGI,[5],> 100 µM
same,GI50,HT-29,63.9 µM
same,TGI,HT-29,> 100 µM
same,CC50,HT-29,> 100 µM
